Structures are written as SMILES. Active and inactive are the calls of the source. No cut-off for these calls is given here.

As usually defined, the inhibition is the change of the read-out against control, counted positive when it falls. In general, IC50 refers to the concentration that gives 50% inhibition. As usually defined, the CC50 is the concentration giving 50% cytotoxicity. The term Kd denotes the free concentration of one partner at which half of the binding sites on the other are occupied at equilibrium, for simple one-to-one binding.

In data set [1] the target is Replicase polyprotein 1ab (Severe acute respiratory syndrome coronavirus 2) (UniProt P0DTD1). Nature of the data set: Inhibition of SARS CoV-2 main protease at 50 uM using DABCYL-KTSAVLQSGFRKM-E(EDANS)-NH2 as substrate preincubated for 30 mins followed by substrate addition and measured after 20 mins relative to control. To be noted: time 50.0 min. An outline of the steps:
(§1)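 FRET protease assay in 40 mM PBS, 100 mM NaCl, 1 mM EDTA, 0.1% Triton, pH 7.3. M^pro (0.5 μM) was preincubated with inhibitor 30 min at room temperature, then 20 μM substrate was added. Cleavage fluorescence (ex 360/em 460 nm) was read for 20 min. This covers preliminary screening and IC50; IC50 from Hill1 fit.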

Data set [2] has as its target T1, Replicase polyprotein 1ab (Severe acute respiratory syndrome coronavirus 2, UniProt P0DTD1). Nature of the data set: Inhibition of SARS CoV-2 main protease using DABCYL-KTSAVLQSGFRKM-E(EDANS)-NH2 as substrate preincubated for 30 mins followed by substrate addition and measured after 20 mins.
Data set [3] concerns the target Replicase polyprotein 1ab (Severe acute respiratory syndrome coronavirus 2) (UniProt P0DTD1). Nature of the data set: Covalent binding affinity to SARS CoV-2 main protease at 15 uM incubated for 3 hrs by Quadrupole-TOF LC-MS/MS analysis. An outline of the steps:
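Protease (2 μM) was co-incubated with 15 μM inhibitor on ice for 3 h. The complex was run on Q-TOF LC-MS/MS, and raw mass signal was deconvoluted to give total protein mass.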

For data set [4], the system named is Vero. Briefly: (§2) Cytotoxicity against African green monkey Vero cells assessed as reduction in cell viability measured after 48 hrs by MTT assay. It counts as toxicity, cell-based. The conditions noted are these: chlorocebus sabaeus, vero, 48 h. An outline of the steps:
(§3)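 MTT viability assay. Vero cells were kept in MEM and MDCK cells in DMEM, each with 10% FBS and 100 U/mL penicillin/streptomycin, humidified, 5% CO2. Cells were seeded, incubated 18 h, then given compound; vehicle served as blank.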

In data set [5] the target is T1, Replicase polyprotein 1ab. Nature of the data set: Inhibition of SARS CoV-2 main protease using DABCYL-KTSAVLQSGFRKM-E(EDANS)-NH2 as substrate preincubated for 5 mins followed by substrate addition. The essentials: (§4)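 Time-dependence: M^pro was preincubated with various inhibitor concentrations for different times at room temperature before fluorogenic substrate addition. Activity was read as in the standard FRET assay.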

Data set [6] concerns the target Procathepsin L (Homo sapiens, UniProt P07711). Nature of the data set: Inhibition of human Cathepsin L using Ac-FR-AFC as fluorescent substrate preincubated for 15 mins followed by substrate addition and measured after 30 mins by fluorescent microplate reader analysis.
For data set [7], the target named is Replicase polyprotein 1ab (Severe acute respiratory syndrome coronavirus 2) (UniProt P0DTD1). Nature of the data set: Reversible inhibition of SARS CoV-2 main protease at 100 uM incubated for 180 mins by ultrafiltration assay. The essentials: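 Reversibility: 10 μM M^pro was incubated with 100 μM inhibitor for 180 min and split into four portions, each ultrafiltered a different number of times. Each round added an equal volume of assay buffer, 5 min, 4 °C, 12,000 rpm. Retained protease was diluted to 0.5 μM and assayed for activity; three replicates averaged.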

Data set [8] relates to MDCK. Briefly: Cytotoxicity against MDCK cells assessed as reduction in cell viability incubated for 48 hrs by MTT assay. The data set is classed as toxicity, cell-based, Canis lupus familiaris. To be noted: dog. An outline of the steps: as §3
(Formazan colour is commonly taken as a measure of viable cells.)

In data set [9] the target is T1, Replicase polyprotein 1ab. Nature of the data set: Inhibition of SARS CoV-2 main protease using DABCYL-KTSAVLQSGFRKM-E(EDANS)-NH2 as substrate preincubated for 180 mins followed by substrate addition. The essentials:
as §4

For data set [10], the target named is T1, Replicase polyprotein 1ab. Briefly: Inhibition of SARS CoV-2 main protease using DABCYL-KTSAVLQSGFRKM-E(EDANS)-NH2 as substrate preincubated for 30 mins followed by substrate addition. The essentials: as §1
The target of data set [11] is Replicase polyprotein 1ab (Severe acute respiratory syndrome coronavirus 2) (UniProt P0DTD1). Briefly: Non-competitive inhibition of SARS CoV-2 main protease using DABCYL-KTSAVLQSGFRKM-E(EDANS)-NH2 as substrate at varying concentrations preincubated for 3 hrs followed by substrate addition by Lineweaver-burk plot analysis. The essentials: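 Kinetics: 0.5 μM M^pro was preincubated 3 h with DMSO or inhibitor, then varying fluorogenic substrate concentrations started the reaction. Three replicates, curve-fitted.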

A short description of data set [12]: as §2. The data set is classed as toxicity, cell-based. The conditions noted are these: chlorocebus sabaeus, Vero cells. The essentials: as §3
In data set [13] the target is T1, Replicase polyprotein 1ab. Briefly: Binding affinity to SARS-CoV-2 main protease assessed as dissociation constant by SPR analysis. The essentials: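 SPR with M^pro immobilised and an empty first flow channel as reference. Compounds were injected for 60 s at 0.2–100 μM for binding (50 μM for screening). Dissociation was followed for 100–200 s at 30 μL/min. […] K_D came from a 1:1 kinetic binding fit.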
For orientation: Surface plasmon resonance follows binding to a sensor surface in real time, without labels.

Sequence of Procathepsin L (P07711 whole entry): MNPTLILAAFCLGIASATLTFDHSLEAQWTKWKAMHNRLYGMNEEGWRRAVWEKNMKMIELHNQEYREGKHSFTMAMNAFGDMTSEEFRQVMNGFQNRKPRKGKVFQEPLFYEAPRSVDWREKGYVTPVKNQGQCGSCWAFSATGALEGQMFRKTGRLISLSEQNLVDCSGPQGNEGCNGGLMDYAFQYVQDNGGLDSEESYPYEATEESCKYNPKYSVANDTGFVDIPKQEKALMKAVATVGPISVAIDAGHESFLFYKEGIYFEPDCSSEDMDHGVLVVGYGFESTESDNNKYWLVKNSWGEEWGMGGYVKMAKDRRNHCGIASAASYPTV

`NC(=S)N/N=C/c1ccc(-c2cccc(C(=O)O)c2)o1`: in data set [1], the inhibition came to 85.1%. For the same compound, the IC50 in data set [2] came to 10.9 µM.

Turning to `NC(=O)c1ccc(-c2ccc(/C=N/NC(N)=S)o2)cc1`, the inhibition in [1] amounted to 94.2%. Also, in data set [2], 4 µM corresponded to half-maximal inhibition (IC50).

Consider `NC(=S)N/N=C/c1ccc(-c2cccc([N+](=O)[O-])c2)o1`, for which, in data set [1], the inhibition amounted to 81.6%. The IC50 in [2] was determined as 8.08 µM.

With `NC(=S)N/N=C/c1ccc(-c2ccc(O)c(C(=O)O)c2)o1`, the inhibition in [1] was 115%. Besides, in data set [2], it took 9.09 µM to reach half-maximal inhibition (IC50).

For the compound `Cc1cc(C(=O)O)ccc1-c1ccc(/C=N/NC(N)=S)o1`, the inhibition in [1] came out at 98.5%. Further, the IC50 in [2] was found to be 4.69 µM.

For the compound `Cc1cc([N+](=O)[O-])c(-c2ccc(/C=N/NC(=O)c3nonc3N)o2)cc1Cl`, in [1], the inhibition worked out at 70.9%. Also, the IC50 in [2] was determined as 25 µM.

Take `Cc1c(NC(=S)N/N=C/c2ccc(-c3ccc([N+](=O)[O-])cc3)o2)c(=O)n(-c2ccccc2)n1C`: the inhibition in data set [1] stood at 95%. This compound displayed an IC50 in data set [2] of 10.8 µM.

On to `NC(=S)N/N=C/c1ccc(-c2cccc(C(=O)O)c2Cl)o1`, for which the inhibition in data set [1] turned out to be 84.4%. Besides, the midpoint of inhibition in data set [2], the IC50, lay at 40.6 µM.

`NC(=S)N/N=C/c1ccc(-c2ccc(C(=O)O)cc2)s1`: the inhibition in [1] was 95.1%. Moreover, in data set [2], the IC50 was determined as 5.78 µM.

As for `NC(=S)N/N=C/c1ccc(-c2ccc(C(=O)O)cc2F)o1`, the inhibition in data set [1] stood at 101%. The compound also returned an IC50 in data set [2] of 8.14 µM.

In the case of `NC(=S)N/N=C/c1ccc(-c2ccc(C(=O)O)c(O)c2)o1`, the outcome in data set [3] was Active. For the same compound, the CC50 in data set [4] and in data set [8] was > 100 µM throughout. Moreover, the IC50 came to 42.8 µM in data set [5]; 16.3 µM in data set [6]; 1.57 µM in data set [2]; 0.85 µM in [9]; 6.18 µM in data set [10]. The inhibition entry in data set [7] and in [11] was “Active” in each case. Further, the inhibition in [1] was 102%.

Consider `NC(=S)N/N=C/c1ccc(Cc2ccccc2)o1`, for which the CC50 at 48 h in data set [12] is 100 µM. The IC50 in data set [6] stood at 8.09 µM; in [2] it was 1.55 µM. For the same compound, the inhibition in data set [1] was 100%. The CC50 in data set [8] is > 100 µM.

Regarding `NC(=S)N/N=C/c1ccc(-c2ccncc2)o1`, the inhibition in data set [1] was determined as 95.4%. In data set [2], this compound came in with an IC50 of 7.09 µM.

Consider `Nc1nonc1-c1nc2ccccc2n1CC(=O)N/N=C/c1ccc(-c2cccc(C(=O)O)c2)o1`, for which the inhibition in [1] is 65%. The compound also gave an IC50 in [2] of 21.3 µM. Also, the Kd in data set [13] came to 27.7 µM.

As for `Cc1cc(-c2ccc(/C=N/NC(=O)Cn3nnnc3N)o2)c([N+](=O)[O-])cc1C`, the inhibition in data set [1] is 86%. The compound further returned an IC50 in data set [2] of 17.5 µM.

As for `NC(=S)N/N=C/c1ccc(-c2ccc(S(N)(=O)=O)cc2)o1`, the inhibition in data set [1] was found to be 98.5%. This compound also came in with an IC50 in [2] of 5.39 µM.

With `NC(=S)N/N=C/c1ccc(-c2ccc([N+](=O)[O-])cc2)o1`, in [1], the inhibition worked out at 81.1%. For the same compound, in data set [2], the IC50 came to 9.69 µM.

In the case of `NC(=S)N/N=C/c1ccc(-c2ccccc2)o1`, the inhibition in data set [1] was determined as 100%. In data set [2], this compound displayed an IC50 of 4.05 µM.

For the compound `COc1ccc(-c2ccc(/C=N/NC(N)=S)o2)cc1OC`, in [1], the inhibition worked out at 102%. In [2], this compound came in with an IC50 of 5.81 µM.

In the case of `N#Cc1cc(-c2ccc(/C=N/NC(N)=S)o2)ccc1O`, the inhibition in data set [1] is 107%. This compound also showed an IC50 in data set [2] of 4.14 µM.

As for `NC(=S)N/N=C/c1ccc(-c2cc(C(=O)O)ccc2Cl)o1`, in data set [1], the inhibition is 97.2%. The compound also came in with an IC50 in data set [2] of 10 µM.

Take `NC(=S)N/N=C/c1ccc(-c2ccc3cccnc3c2)o1`: the inhibition in data set [1] was 92.3%. Further, the IC50 in data set [2] amounted to 10.4 µM.

The values above are taken from ChEMBL document CHEMBL5137045, “Discovery of 2-(furan-2-ylmethylene)hydrazine-1-carbothioamide derivatives as novel inhibitors of SARS-CoV-2 main protease” (Eur J Med Chem, 2022).
